{"data": "Measured values collected from several papers", "cell line": "MCF7", "read-out": "cell growth or viability", "note": "Protocols differ between the studies behind these lines."}
{"SMILES": "O=C(NCc1cn(Cc2ccc(Br)cc2)nn1)Nc1ccccc1Br", "test": "CCK-8", "setting": "50 µM, 72 h", "measurement": "viability", "result": "80.2%"}
{"SMILES": "CC(C)(C)[C@H](N)C(=O)Nc1ccccc1/N=c1\\cc(-c2ccc3c(c2)OCCO3)oc2cc(F)ccc12", "test": "CCK-8", "setting": "1 µM", "measurement": "inhibition", "result": "9.85%"}
{"SMILES": "COc1ccc(NC(=O)Nc2cccc(-c3cn(Cc4ccccc4C)nn3)c2)cc1", "test": "CCK-8", "setting": "50 µM, 48 h", "measurement": "viability", "result": "94.8%"}
{"SMILES": "O=C(Nc1ccc(-c2cn(Cc3ccc(Br)cc3)nn2)cc1)Nc1ccccc1Br", "test": "CCK-8", "setting": "50 µM, 48 h", "measurement": "viability", "result": "92.9%"}
{"SMILES": "NCCC(=O)Nc1ccccc1/N=c1\\cc(-c2ccc3nc(N)oc3c2)oc2cc(O)ccc12", "test": "CCK-8", "setting": "1 µM", "measurement": "inhibition", "result": "9.96%"}
{"SMILES": "Cc1n[nH]c2ccc3nc(-c4ccc(C(=O)NCCN(C)C)cc4F)c4c(c3c12)CCCC4", "setting": "72 h", "measurement": "GI50", "result": "0.99 µM"}
{"SMILES": "CCOc1ccc(-c2cc(C(=O)O)c(-c3ccc(Cl)cc3)o2)cc1", "test": "MTT", "setting": "48 h", "measurement": "EC50", "result": "170 µM"}
{"SMILES": "NCC(=O)Nc1ccccc1/N=c1\\cc(-c2ccc3c(c2)OCO3)oc2ccccc12", "test": "CCK-8", "setting": "1 µM", "measurement": "inhibition", "result": "10.9%"}
{"SMILES": "COc1ccc(NC(=O)Nc2cccc(-c3cn(Cc4cccc(Cl)c4)nn3)c2)cc1", "test": "CCK-8", "setting": "50 µM, 48 h", "measurement": "viability", "result": "103%"}
{"SMILES": "O=C(Nc1ccc(Cl)cc1)Nc1cccc(-c2cn(Cc3ccc(Cl)cc3)nn2)c1", "test": "CCK-8", "setting": "50 µM, 72 h", "measurement": "viability", "result": "98.2%"}
{"SMILES": "COc1ccc(NC(=O)Nc2cccc(-c3cn(Cc4ccc(C)cc4)nn3)c2)cc1", "test": "CCK-8", "setting": "50 µM, 72 h", "measurement": "viability", "result": "104%"}
{"SMILES": "COc1ccc(C=NNC(=O)c2nc3ccccc3s2)cc1OS(C)(=O)=O", "test": "MTT", "setting": "100 µM, 48 h", "measurement": "cell death", "result": "32.3%"}
{"SMILES": "COc1ccc(NC(=O)NCc2cn(Cc3ccc(Br)cc3)nn2)cc1", "test": "CCK-8", "setting": "50 µM, 48 h", "measurement": "viability", "result": "87.8%"}
{"SMILES": "CCNc1nc2ccc(-c3c/c(=N\\c4ccccc4NC(=O)CCN)c4ccccc4o3)cc2o1", "test": "CCK-8", "setting": "1 µM", "measurement": "inhibition", "result": "3.78%"}
{"SMILES": "COc1cc(C=NNC(=O)c2nc3ccccc3s2)ccc1O", "test": "MTT", "setting": "100 µM, 48 h", "measurement": "cell death", "result": "16.6%"}
{"SMILES": "NCCC(=O)Nc1ccccc1/N=c1\\cc(-c2ccc3oc(N)nc3c2)oc2ccccc12", "test": "CCK-8", "setting": "1 µM", "measurement": "inhibition", "result": "6%"}
{"SMILES": "O=c1[nH]cc(F)c(=O)[nH]1", "test": "MTT", "setting": "100 µM, 48 h", "measurement": "cell death", "result": "71.2%"}
{"SMILES": "COc1ccc(NC(=O)Nc2cccc(-c3cn(Cc4ccc(Cl)cc4)nn3)c2)cc1", "test": "CCK-8", "setting": "50 µM, 48 h", "measurement": "viability", "result": "100%"}
{"SMILES": "CCS(=O)(=O)Oc1ccc(C=NNC(=O)c2nc3ccccc3s2)cc1OC", "test": "MTT", "setting": "100 µM, 48 h", "measurement": "cell death", "result": "40.5%"}
{"SMILES": "COc1cccc2c1C(=O)c1c(O)c3c(c(O)c1C2=O)C[C@@](O)(C(=O)CO)C[C@@H]3O[C@H]1C[C@H](N)[C@H](O)[C@H](C)O1", "test": "MTT", "setting": "48 h", "measurement": "IC50", "result": "5.17 µM"}
{"SMILES": "O=C(Nc1cccc(-c2cn(Cc3ccc(Br)cc3)nn2)c1)Nc1ccccc1Br", "test": "CCK-8", "setting": "50 µM, 48 h", "measurement": "viability", "result": "89.7%"}
{"SMILES": "COc1ccc(NC(=O)Nc2ccc(-c3cn(Cc4cccc(Cl)c4)nn3)cc2)cc1", "test": "CCK-8", "setting": "50 µM, 48 h", "measurement": "viability", "result": "95.4%"}
{"SMILES": "Cc1nc(NC(=O)N2CCC[C@H]2C(N)=O)sc1-c1ccnc(C(C)(C)C(F)(F)F)c1", "test": "ATP luminescence", "setting": "5 days", "measurement": "EC50", "result": "0.917 µM"}
{"SMILES": "C[C@H](N)C(=O)Nc1ccccc1/N=c1\\cc(-c2ccc3c(c2)OCO3)oc2ccccc12", "test": "CCK-8", "setting": "1 µM", "measurement": "inhibition", "result": "8.48%"}
{"SMILES": "CN(C)CCNC(=O)c1ccc(-c2nc3ccc4[nH]ncc4c3c3c2CCCC3)c(F)c1", "setting": "72 h", "measurement": "GI50", "result": "3.32 µM"}
{"SMILES": "O=C(Nc1ccc(Cl)cc1)Nc1ccc(-c2cn(Cc3ccc(Br)cc3)nn2)cc1", "test": "CCK-8", "setting": "50 µM, 72 h", "measurement": "viability", "result": "97.8%"}
{"SMILES": "COc1cccc2c1C(=O)c1c(O)c3c(c(O)c1C2=O)C[C@@](O)(C(=O)CO)C[C@@H]3O[C@H]1C[C@H](N)[C@H](O)[C@H](C)O1", "test": "MTT", "setting": "24 h", "measurement": "IC50", "result": "18.4 µM"}
{"SMILES": "O=C(NCc1cn(Cc2cccc(Cl)c2)nn1)Nc1ccc(Cl)cc1", "test": "CCK-8", "setting": "50 µM, 48 h", "measurement": "viability", "result": "82%"}
{"SMILES": "Cc1n[nH]c2ccc3nc(-c4ccc(C(=O)NCCN(C)C)cc4)c4c(c3c12)CCCCC4", "setting": "72 h", "measurement": "GI50", "result": "5.25 µM"}
{"SMILES": "O=C(Nc1ccc(Cl)cc1)Nc1ccc(-c2cn(Cc3cccc(Cl)c3)nn2)cc1", "test": "CCK-8", "setting": "50 µM, 48 h", "measurement": "viability", "result": "91.8%"}
{"SMILES": "CN(C)CCNC(=O)c1ccc(-c2nc3ccc4[nH]ncc4c3c3c2CCCCC3)cc1", "setting": "72 h", "measurement": "GI50", "result": "3.32 µM"}
{"SMILES": "COc1ccc(NC(=O)NCc2cn(Cc3ccccc3C)nn2)cc1", "test": "CCK-8", "setting": "50 µM, 72 h", "measurement": "viability", "result": "98.7%"}
{"SMILES": "O=C(Nc1cccc(-c2cn(Cc3ccc(Cl)cc3)nn2)c1)Nc1ccccc1Br", "test": "CCK-8", "setting": "50 µM, 48 h", "measurement": "viability", "result": "89.5%"}
{"SMILES": "NCC(=O)Nc1ccccc1/N=c1\\cc(-c2ccc3c(c2)OCO3)oc2c([N+](=O)[O-])cccc12", "test": "CCK-8", "setting": "1 µM", "measurement": "inhibition", "result": "11.7%"}
{"SMILES": "COc1ccc(NC(=O)NCc2cn(Cc3ccc(Cl)cc3)nn2)cc1", "test": "CCK-8", "setting": "50 µM, 48 h", "measurement": "viability", "result": "90.6%"}
{"SMILES": "Cc1n[nH]c2ccc3nc(-c4ccc(C(=O)NCCN(C)C)cc4F)c4c(c3c12)CCCCC4", "setting": "72 h", "measurement": "GI50", "result": "5.72 µM"}
{"SMILES": "Nc1nc2ccc(-c3c/c(=N\\c4ccccc4NC(=O)CCN4CCOCC4)c4ccccc4o3)cc2o1", "test": "CCK-8", "setting": "1 µM", "measurement": "inhibition", "result": "7.35%"}
{"SMILES": "COc1cccc2c1C(=O)c1c(O)c3c(c(O)c1C2=O)C[C@@](O)(C(=O)CO)C[C@@H]3O[C@H]1C[C@H](N)[C@H](O)[C@H](C)O1", "test": "MTT", "measurement": "IC50", "result": "34.3 µM"}
